Laboratory results published in ChEMBL document CHEMBL1275586, “Phenotypic susceptibility to bevirimat in isolates from HIV-1-infected patients without prior exposure to bevirimat” (Antimicrob Agents Chemother, 2010).

What was measured:
[1] = tested on: Human immunodeficiency virus 1; assay: Antiviral activity against Human immunodeficiency virus 1 isolate 10 harboring Gag-capsid I138L, I147L, V159I, V215L, G248A, I256V, T280V, R286K and N315H mutant gene and protease L10I, K20R, E35D, M36I, S37N, R41K, K45R, F53L, I54V, L63P, I64V, A71T, V82A, L90M and I93L mutant gene infected in human MT-2 cells by XTT-assay relative to wild-type; type: functional, MT2
Method in brief: (§1)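 Patient Gag-protease (SfoI-XmaI) fragments were ligated into the pXXLAI backbone, with colonies pooled to keep quasispecies. Virus came from 293T transfection, harvested at 2 days. MT-2 infection at 37°C used an input giving XTT signal-to-noise of 2.5–4.0 (≈MOI 0.001). Cells at ≈17,000/well with drug dilutions, 5 days, 37°C; XTT 1 h, A450–650. EC50 from % cell death; fold change vs wild-type LAI.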

[2] = tested on: Human immunodeficiency virus 1; assay: Antiviral activity against Human immunodeficiency virus 1 isolate 7 harboring Gap-SP-1 V362I mutant infected in human MT-2 cells by XTT-assay relative to wild-type; type: functional, MT2; method in brief: as §1
[3] = tested on: Human immunodeficiency virus 1; assay: Antiviral activity against Human immunodeficiency virus 1 isolate 38 harboring Gag-SP1 V370A, N372S/G, S373P/T/Q/K, A374A/G/T/S, T375A and I376M mutant gene infected in human MT-2 cells by XTT assay relative to wild-type; type: functional, MT2; method in brief: as §1
[4] = tested on: Human immunodeficiency virus 1; assay: Antiviral activity against Human immunodeficiency virus 1 isolate 37 harboring Gag-capsid G357S mutant gene and Gag-SP1 I376V mutant gene infected in human MT-2 cells by XTT assay relative to wild-type; type: functional, MT2; method in brief: as §1
[5] = tested on: Human immunodeficiency virus 1; assay: Antiviral activity against antiretroviral-pretreated PI-resistant Human immunodeficiency virus 1 isolate 3 harboring Gag-capsid G357S mutant gene, Gag-Sp-1 V370A and N372H mutant gene and deletion at T371 in Gag-SP-1 infected in human MT-2 cells by XTT assay relative to wild-type; type: functional, MT2
Method in brief: (§2)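 Patient-derived Gag fragments were pooled as bacterial colonies to keep quasispecies diversity and ligated into the pXXLAI (HIV-1 LAI) backbone. Virus was made by transfecting 293T cells and harvesting supernatant 2 days later. MT-2 cells were infected at 37°C with an inoculum titrated to give an XTT signal-to-noise of 2.5–4.0. Cells were plated into drug dilutions, incubated 5 days at 37°C, and read by XTT absorbance (450−650 nm). EC50 was taken from percent cell death and expressed as fold change versus wild-type LAI.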

[6] = tested on: Human immunodeficiency virus 1; assay: Antiviral activity against Human immunodeficiency virus 1 isolate 4 harboring Gag-capsid A146P, V159I, V215L, I223G/V, P255A, E312D and G357S mutant gene and protease L10R, S37N, M46L, I62V, L63P, A71V, V82T, L90M and I93L mutant gene infected in human MT-2 cells by XTT-assay relative to wild-type; type: functional, MT2; method in brief: as §1
[7] = tested on: Human immunodeficiency virus 1; assay: Antiviral activity against antiretroviral-pretreated PI-resistant Human immunodeficiency virus 1 isolate 1 harboring Gag-Sp-1 S368C, V370A and A374N mutant gene deletion at T371 in Gag-SP-1 infected in human MT-2 cells by XTT assay relative to wild-type; type: functional, MT2; method in brief: as §2
[8] = tested on: Human immunodeficiency virus 1; assay: Antiviral activity against Human immunodeficiency virus 1 isolate 2 harboring Gag-capsid A146P, S173A, V215L, E230D, N252S, L268M and A340G mutant gene and protease L10I, I15V, K20R, M36I, S37N, M46I, L63P, V82A, N83H, I84V, I85T and L90M mutant gene infected in human MT-2 cells by XTT-assay relative to wild-type; type: functional, MT2; method in brief: as §1
[9] = tested on: Human immunodeficiency virus 1; assay: Antiviral activity against antiretroviral-pretreated PI-resistant Human immunodeficiency virus 1 isolate 29 harboring Gag-SP-1 T375A mutant gene infected in human MT-2 cells by XTT assay relative to wild-type; type: functional, MT2; method in brief: as §2
[10] = tested on: Human immunodeficiency virus 1; assay: Antiviral activity against antiretroviral-pretreated PI-resistant Human immunodeficiency virus 1 isolate 2 harboring Gag-SP-1 S373A, A374G and T375A mutant gene infected in human MT-2 cells by XTT assay relative to wild-type
[11] = tested on: Human immunodeficiency virus 1; assay: Antiviral activity against antiretroviral-pretreated PI-resistant Human immunodeficiency virus 1 isolate 26 harboring Gag-SP1 N372S, S373P and T375N mutant gene infected in human MT-2 cells by XTT assay relative to wild-type; type: functional, MT2; method in brief: as §2
[12] = tested on: Human immunodeficiency virus 1; assay: Antiviral activity against antiretroviral-pretreated Human immunodeficiency virus 1 isolate 8 infected in human MT-2 cells by XTT assay relative to wild-type; type: functional, MT2; method in brief: as §2
[13] = tested on: Human immunodeficiency virus 1; assay: Antiviral activity against Human immunodeficiency virus 1 isolate 6 harboring Gag-SP-1 S373 and A374 mutant infected in human MT-2 cells by XTT-assay relative to wild-type; type: functional, MT2; method in brief: as §1
[14] = tested on: Human immunodeficiency virus 1; assay: Antiviral activity against Human immunodeficiency virus 1 isolate 6 harboring Gag-SP-1 V370, S373 and A374 mutant infected in human MT-2 cells by XTT-assay relative to wild-type; type: functional, MT2; method in brief: as §1
[15] = tested on: Human immunodeficiency virus 1; assay: Antiviral activity against Human immunodeficiency virus 1 isolate 35 harboring Gag-capsid G357S mutant gene and Gag-SP1 V370A, T371Q, N372S, T375N and I376M mutant gene infected in human MT-2 cells by XTT assay relative to wild-type; type: functional, MT2; method in brief: as §1
[16] = tested on: Human immunodeficiency virus 1; assay: Antiviral activity against Human immunodeficiency virus 1 isolate 29 harboring Gag-capsid I138M, A146P, R286K and A326S mutant gene and protease L10F, I13V, V32I, M36L, S37N, M46I, I47V, I62V, L63P, A71I, I72V and V82A mutant gene infected in human MT-2 cells by XTT-assay relative to wild-type; type: functional, MT2; method in brief: as §1
[17] = tested on: Human immunodeficiency virus 1; assay: Antiviral activity against antiretroviral-pretreated PI-resistant Human immunodeficiency virus 1 isolate 9 harboring Gag-SP1 T375N and I376V mutant gene infected in human MT-2 cells by XTT assay relative to wild-type; type: functional, MT2; method in brief: as §2
[18] = tested on: Human immunodeficiency virus 1; assay: Antiviral activity against antiretroviral-pretreated PI-resistant Human immunodeficiency virus 1 isolate 24 harboring Gag-capsid V362I mutant gene, Gag-SP-1 V370A, N372T and T375A mutant gene and deletion at T371 in Gag-SP-1 infected in human MT-2 cells by XTT assay relative to wild-type; type: functional, MT2; method in brief: as §2
[19] = tested on: Human immunodeficiency virus 1; assay: Antiviral activity against antiretroviral-pretreated PI-resistant Human immunodeficiency virus 1 isolate 6 harboring Gag-SP-1 V370A,S373A and A374T mutant gene infected in human MT-2 cells by XTT assay relative to wild-type; type: functional, MT2; method in brief: as §2
[20] = tested on: Human immunodeficiency virus 1; assay: Antiviral activity against Human immunodeficiency virus 1 isolate 39 harboring Gag-capsid G357S and V362I mutant gene and Gag-SP-1 T375A mutant gene infected in human MT-2 cells by XTT assay relative to wild-type; type: functional, MT2; method in brief: as §1
[21] = tested on: Human immunodeficiency virus 1; assay: Antiviral activity against antiretroviral-pretreated PI-resistant Human immunodeficiency virus 1 isolate 7 infected in human MT-2 cells by XTT assay relative to wild-type; type: functional, MT2; method in brief: as §2

COC(=O)N[C@H](C(=O)N[C@@H](Cc1ccccc1)[C@@H](O)CN(Cc1ccc(-c2ccccn2)cc1)NC(=O)[C@@H](NC(=O)OC)C(C)(C)C)C(C)(C)C [ATAZANAVIR]
fold change (FC) [1]: 8.5

C=C(C)[C@@H]1CC[C@]2(C(=O)O)CC[C@]3(C)[C@H](CC[C@@H]4[C@@]5(C)CC[C@H](OC(=O)CC(C)(C)C(=O)O)C(C)(C)[C@@H]5CC[C@]43C)[C@@H]12 [BEVIRIMAT]
fold change (FC) [2]: >100 | fold change (FC) [3]: >100 | fold change (FC) [4]: 4.6 | fold change (FC) [5]: >100 | fold change (FC) [6]: >100 | fold change (FC) [7]: >100 | fold change (FC) [8]: >100 | fold change (FC) [9]: >100 | fold change (FC) [10]: >100 | fold change (FC) [11]: 1.3 | fold change (FC) [12]: 1.2 | fold change (FC) [13]: >100 | fold change (FC) [14]: 0.4 | fold change (FC) [15]: >100 | fold change (FC) [16]: >100 | fold change (FC) [17]: 4.7 | fold change (FC) [18]: >100 | fold change (FC) [19]: >100 | fold change (FC) [20]: >100 | fold change (FC) [21]: 1

Cc1cccc(C)c1OCC(=O)N[C@@H](Cc1ccccc1)[C@@H](O)C[C@H](Cc1ccccc1)NC(=O)[C@H](C(C)C)N1CCCNC1=O [LOPINAVIR]
fold change (FC) [1]: 15.3
